Reference: ChEMBL document CHEMBL4513216, “Probing the Open Global Health Chemical Diversity Library for Multistage-Active Starting Points for Next-Generation Antimalarials” (ACS Infect Dis, 2020)

experiment: Toxicity liver stage against HepG2, at 10uM; type: cell-based; set-up: test concentration 10 uM, cell line HepG2-A16-CD81EGFP; settings: human, HepG2-A16-CD81EGFP cells; read-out: INHIBITION
Summary of the method: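 Uninfected HepG2-A16-CD81EGFP cells, 3 × 10^3 per well, 1536-well, plated on prespotted compound at 10 μM final, parasite-free screening media added to match infected plates; puromycin 10 μM positive, DMSO 0.5% negative; run in parallel with 48 h PbLuc assay at 37 °C, 5% CO2; viability by CellTiter-Glo luminescence, normalized to controls.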

SMILES | cytotoxicity at 10 µM [%]
NC(=O)Cn1cnc2nc3n(c2c1=O)CCC3 | 2.96
Cn1ccnc1CN1C[C@H]2CN(S(=O)(=O)c3ccccc3)CCN2C1=O | 8.36
CC(C)(C)c1c[nH]c([C@@H]2COCCN2C2CCCCC2)n1 | -1.6
CC1CCN(c2ccc(=O)n(CC(=O)N(C)Cc3ccccc3)n2)CC1 | 4.84
Cn1nnn(-c2ccc(NS(=O)(=O)c3ccc(Br)cc3)cc2)c1=O | -2.77
O=C(NCCn1cnc(C2CCCC2)cc1=O)NCc1cccs1 | -7.05
CNC(=O)CN1C(=O)CCC12CCCN(Cc1ccccn1)C2 (centres undefined) | 4.5
O=C1N(Cc2cccc(F)c2)CCC12CCCNC2 (centres undefined) | -5.19
CCN1C(=O)CCCC12CCCN(C(=O)c1sccc1C)C2 (centres undefined) | 3.73
CCN1C(=O)CCCC12CCCN(C(=O)c1cc(C)oc1C)C2 (centres undefined) | 4.09
c1cnc(N2CC3(CCN(C4CCOC4)CC3)c3ccccc32)nc1 (centres undefined) | -4.2
CCC(=O)N1CC[C@H]2C(=O)N(Cc3ccc(OC)cc3)CCO[C@H]2C1 | -114
Cc1cccc(CN2CC3C[C@]3(NC(=O)c3ccoc3)C2)n1 (some centres undefined) | -147
Cn1cncc1CN1CCC2(CC1)CCN2c1ncccn1 | 9.61
COc1cccc(CC(=O)N2CCc3nc(C(N)=O)sc3CC2)c1 | 9.94
Fc1cnc(N2CCOCC3(CCCNC3)C2)nc1 (centres undefined) | -5.36
Cc1ccccc1C(=O)N1CCCn2nnc(Cn3cccn3)c2C1 | 9.94
Cc1ccc(CN2CC3(CCN(C(=O)Cc4ccc(Cl)cc4)C3)C2)o1 | 6.11
COc1cccc(-n2nc(C(C)=O)c(C(C)=O)c2C)c1 | 9.51
CCNC(=O)c1ccc2c(c1)nc1n2CCN(C(C)C)C1 | 9.35
CC(=O)c1c(C)nn(S(=O)(=O)c2ccc(Cl)cc2)c1C | -6.74
COC(=O)c1ccccc1NC(=O)c1nc2ccccc2n(C)c1=O | -9.99

SMILES | cytotoxicity at 10 µM [%]
COCCO[C@@H]1C[C@H]2CN(C(=O)c3ccc(C)nc3)CCN2C1 | -2.2
CC(Oc1ccc2c(c1)OCO2)C(=O)Nc1ccon1 (centres undefined) | 1.09
O=C(NC1CC1)c1cc(Sc2ncccn2)ccn1 | 0.493
O=C(O)c1ccccc1-c1cnc(CNC(=O)C2CCOCC2)nc1 | -3.99
CC(C)C(=O)N1CCC(C)(c2cc[nH]n2)CC1 | 1.96
OCCOc1cc(F)ccc1NCc1ccc(F)c(F)c1 | -6.38
Cc1nnc(NCc2ccc(F)cc2)o1 | 0.217
CC(c1nc(C2CC2)no1)N1CCC(NS(=O)(=O)c2cccs2)CC1 (centres undefined) | 6.4
CCOC(=O)C1(O)CCN(C(=O)Nc2cccc(F)c2)CC1 | -144
CN(CC(=O)NCCC#N)C(c1ccccc1)c1ccccc1 | 6.51
COC(=O)c1ccc(F)c(S(=O)(=O)Nc2ccc(C(N)=O)cc2)c1 | 3.63
CCC(CC)C(=O)NS(=O)(=O)CCc1ccccc1 | 1.76
C[C@@H]1CN(Cc2ccccc2F)CC(C(N)=O)O1 (some centres undefined) | 1.95
Cc1cc(CSc2ccccn2)on1 | 8.4
CCc1ocnc1C(=O)N1CCOCC1CC(=O)c1ccccc1 (centres undefined) | 5.92
Cc1ccn(-c2ccc(N3CCN(Cc4ccccn4)CC3)nn2)n1 | 5.6
O=C(CN1CCS(=O)(=O)CC1)NC1CCCc2ccccc21 (centres undefined) | -0.82
Cc1nc(CN2CCN(C(=O)c3scnc3C)CC2)cs1 | 0.524
CNS(=O)(=O)CC(=O)N1CC2(CCCC2)c2c(F)cccc21 | -1.21
CCSc1ccc(NC(=O)NC(C)c2c(C)nn(C)c2C)cn1 (centres undefined) | -2.6
O=C(c1cccc2c1OCO2)N1CCC(N2CCCC2)CC1 | -2.35
Cc1cc(C(=O)Nc2ccc(OCC3CCOCC3)cc2)[nH]n1 | -7.04

SMILES | cytotoxicity at 10 µM [%]
CC(C)N(CC(N)=O)Cc1csc(-c2ncccn2)n1 | 5.85
CC(C(=O)NC1CC1)S(=O)(=O)c1cc2c(cc1Cl)OCCO2 (centres undefined) | -13.9
CCc1n[nH]c(C2CN(Cc3csc(C4CCCC4)n3)CCO2)n1 (centres undefined) | -14.6
CCn1nc(C)cc1C(=O)N1CCOc2cc(C)ccc21 | 10.5
CCc1n[nH]c(C2CN(Cc3csc(COC)n3)CCO2)n1 (centres undefined) | 0.753
COCCS(=O)(=O)NCC(C)c1cccc(C)c1 (centres undefined) | 2.03
CC(C)C(CCO)NC(=O)Nc1cc(F)ccc1-n1cccn1 (centres undefined) | -4.06
CN(CC(N)=O)CC(=O)N(C1=CCCCC1)C1CC1 | -3.85
CN(CC(=O)N1CCN(c2ncccn2)CC1)c1ccc(Cl)cn1 | -9.65
CCc1noc(C(C)N2CCN(c3ccc(C#N)cc3F)CC2)n1 (centres undefined) | -9.7
Cc1ccc(N2CCCC3(CCN(C(=O)C4CC4)C3)C2)nn1 (centres undefined) | -109
O=C1NCC2(CCCN(C(=O)Nc3ccc4occc4c3)CC2)O1 (centres undefined) | 2.09
CCCc1nc(C)cc(NCCc2nnc(N)s2)n1 | 3.07
CCc1nc(C)c([C@H]2CN(C)C[C@@H]2C(=O)Nc2cccc3cn[nH]c23)[nH]1 | -3.44
CCn1nc(C)c(CCn2ccnc2-c2cc3n(n2)CCNC3)c1C | 5.15
COc1ccccc1OCCCc1cc(C)nc(N)n1 | 0.915
COC(=O)[C@H]1C[C@@H](O)CCN1S(=O)(=O)c1cc(Cl)ccc1OC | 5.1
Cc1cc(C)c(C#N)c(N2CCC3(CCCN(CCO)C3=O)C2)n1 (centres undefined) | 0.854
CCc1ccc(CN2CCC(CNC(=O)c3ccc(C)nc3)C2)nc1 (centres undefined) | 7.78
CCNc1nc(C)c(C(=O)N(C)Cc2nc(-c3ccncc3)no2)s1 | 1.41
O=C(Cc1ccccc1C(F)(F)F)N1CCC2(CC1)[C@H](O)C[C@@H]2O | -4.87
CC(=O)c1cc(CN2CCCC2c2nc3ccc(C)cc3[nH]2)cs1 (centres undefined) | 3.01

SMILES | cytotoxicity at 10 µM [%]
COCCc1noc(Cn2c(=O)[nH]c3ccccc32)n1 | -2.03
CN1C[C@@H](n2cnc(-c3ccccc3)c2-c2nccn2C)C[C@H]1C(=O)O | -0.338
Cc1cc2nc(C(C)C)cc(N3CCC(Oc4ncccn4)CC3)n2n1 | 13.9
O=C(c1ccc2sccc2c1)N1CCC(C(=O)O)(n2cccn2)CC1 | -2.77
CCC(CO)N(Cc1cccnc1)Cc1ccc(-c2ccn[nH]2)s1 (centres undefined) | -1.55
O=C(NC1CCCNC1)c1cc(COc2cccc(C(F)(F)F)c2)[nH]n1 (centres undefined) | -1.31
Cc1[nH]c2c(C)ccc(C)c2c1CC(=O)NCCNc1cccnc1 | 0.393
COCCN(Cc1cccs1)c1nc(CCN)nc2ccccc12 | 4.49
Cc1cc(C(=O)N2CCC(C)CC2)ccc1NS(C)(=O)=O | 3.09
Cc1c(C(=O)NCC2CCN(Cc3c[nH]cn3)C2)[nH]c2ccccc12 (centres undefined) | -9.8
COCc1nc(CNc2cc(C)nc(N3CCCCC3)n2)no1 | 9.84
CN1CCN(Cc2nnc(C3CCN(CC4CC4)CC3)n2C)CC1 | -13.6
c1cnc(-c2nc(CN3CCCC(N4CCCC4)C3)cs2)nc1 (centres undefined) | -12
COc1cccc(CC(=O)N2CCC(NCc3c[nH]nc3C)CC2)c1 | -8.98
COc1c(C2CCCN2C(=O)c2ccc3c(c2)OCO3)c(C)nn1C (centres undefined) | -13.4
Cc1nnc2n1CCN(Cc1nc(-c3ccoc3)no1)C2 | -5.86
CC(C)c1nc(CNCC2CCCN2c2cccnn2)cs1 (centres undefined) | -4.84
Cc1occc1C(=O)Nc1cnn(CCN2CCOCC2)c1 | -10
Cc1cnn(CC2CCCN2C(=O)c2cccc(-n3ccc(C)n3)c2)c1 (centres undefined) | -19.2
CC(C)(C)c1nc(CN2CCC(c3ccnn3CCO)CC2)no1 | -5.22
Cc1cccnc1CNC(=O)N(CCCO)C1CCc2ccccc21 (centres undefined) | -11.4
O=C(Cn1c(-c2ccco2)cc2cccnc21)N1CCCC1 | -4.04

SMILES | cytotoxicity at 10 µM [%]
O=C1CCC2(CCC(NC3CCOC3)CC2)N1Cc1ccccc1 (centres undefined) | -5.54
Cn1cc(C(=O)N[C@@H]2CN(Cc3ccc(F)cc3)[C@@H]3CCCO[C@@H]32)cn1 | -1.31
CCN(CC)CC1CN(Cc2cccc(C#N)c2)Cc2nccn2C1 (centres undefined) | -127
CN1CC(=O)N(c2cccc(F)c2)CC12CCN(Cc1ccncc1)C2 (centres undefined) | 5.69
Cc1ccc(N2CC3(COCCN(Cc4nccs4)C3)OCC2=O)s1 (centres undefined) | -13.5
Cc1ccnc(OC[C@@]23CCO[C@@H]2CCN(C2CCC2)C3)n1 | 8.01
CCc1ccc(CN2CCC3(CC2)C(=O)N(C)CCN3CC2CC2)cc1 | 5.68
Cc1ccc(CN2Cc3c(C(=O)N4CCOCC4)nn(C)c3C2)s1 | 6.15
Cn1cc(CN2CCCC23CCN(C(=O)c2ccccn2)CC3)cn1 | -1.94
O=C(NCc1ccccn1)[C@]12COC[C@H]1CN(Cc1cccnc1)C2 | 5.64
O=C(c1ccncc1)N1CCC2(CC1)C(=O)Nc1ccccc12 | -146
O=C(c1cccs1)N1C[C@@H]2OCCN(CC3CCCO3)[C@@H]2C1 (some centres undefined) | -2.24
Cn1cc(CN2CC[C@@H]3[C@@H](CO[C@H]3CNC(=O)c3ccco3)C2)cn1 | -142
COCCN1CCc2cc(C(=O)O)c(NCC3CC3)nc2CC1 | 4.21
CCN1C(=O)[C@H]2CN(CC(C)C)C[C@H]2C12CCN(C(=O)NC(C)C)CC2 | 4.89
CNC(=O)[C@@]12CCCN(c3ncccn3)[C@@H]1CN(C)C2 | 12.8
c1ccc(CO[C@H]2CO[C@@]3(CCCN(Cc4cccnc4)C3)C2)nc1 | -6.37
COC1C[C@@H]2CN(C(=O)c3ccc(C)s3)C[C@@H]2C1 (some centres undefined) | -2
CCC=C(C)C(=O)N1CSCC1C(=O)N(C)CCc1ccncc1 (centres undefined) | -9.72
O=C(c1ccc[nH]1)N1C[C@@H]2CC[C@H]1CN(c1ncccn1)C2 | -7.12
CCOC(=O)c1cnn(C2CCN(C(=O)CC(C)(C)C)CC2)c1N | 6.26
